# Experimental data from ChEMBL document CHEMBL1124186, “Synthesis and evaluation of tylosin-related macrolides modified at the aldehyde function: a new series of orally effective antibiotics” (1988).
# Columns and labels:
# [1] = test system: Bacteroides fragilis; experiment: In vitro antimicrobial activity against anaerobic bacteria bacteroides fragilis 111; format: functional
# [2] = test system: Bacteroides fragilis; experiment: In vitro antimicrobial activity against anaerobic bacteria bacteroides fragilis 1877; format: functional
# [3] = test system: Bacteroides fragilis; experiment: In vitro antimicrobial activity against anaerobic bacteria bacteroides fragilis 1936B,; format: functional
# [4] = test system: Eikenella corrodens; experiment: In vitro antimicrobial activity against anaerobic bacteria bacteroides corrodens 1874; format: functional
# [5] = test system: Phocaeicola vulgatus; experiment: In vitro antimicrobial activity against anaerobic bacteria bacteroides vulgatus 1211; format: functional
# [6] = test system: Prevotella melaninogenica; experiment: In vitro antimicrobial activity against anaerobic bacteria bacteroides melaninogenicus 1856,; format: functional
# [7] = test system: Bacteroides thetaiotaomicron; experiment: In vitro antimicrobial activity against anaerobic bacteria bacteroides thetaiotaomicron 1438; format: functional
# [8] = test system: Clostridioides difficile; experiment: In vitro antimicrobial activity against anaerobic bacteria Clostridium difficile 2994; format: functional
# [9] = test system: Clostridium perfringens; experiment: In vitro antimicrobial activity against anaerobic bacteria clostridium perfringens 81,; format: functional
# [10] = test system: Clostridium septicum; experiment: In vitro antimicrobial activity against anaerobic bacteria clostridium septicum 1128; format: functional
# [11] = test system: Chlamydia trachomatis; experiment: In vitro antimicrobial activity against chlamydia trachomatis.; format: functional
# [12] = test system: Fusobacterium; experiment: In vitro antimicrobial activity against anaerobic bacteria fusobacterium symbiosum 1470; format: functional
# [13] = test system: Haemophilus influenzae; experiment: In vitro antimicrobial activity against aerobic bacteria Haemophilus influenzae 76; format: functional
# [14] = test system: Haemophilus influenzae; experiment: In vitro antimicrobial activity against aerobic bacteria Haemophilus influenzae MX366,; format: functional
# [15] = test system: Haemophilus influenzae; experiment: In vitro antimicrobial activity against Haemophilus influenzae.; format: functional
# [16] = test system: Haemophilus parainfluenzae; experiment: In vitro antimicrobial activity against aerobic bacteria Haemophilus parainfluenzae 9796; format: functional
# [17] = test system: Mus musculus; experiment: Peripheral plasma levels in mice after oral administration of 50 mg/kg dose for 2 hr; format: functional, organism-based; set-up: dose 50 mg/kg
# Outline: (§1)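 Mice were given the compound orally and sampled for peripheral plasma at each time point. Plasma was assayed microbiologically against Micrococcus luteus seeded in Antibiotic Medium 1. Inhibition zone sizes were read, and concentrations were calculated from each compound's own standard curve. Each value is the mean of five mice per time point.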
# [18] = test system: Mus musculus; experiment: Peripheral plasma levels in mice after oral administration of 50 mg/kg dose for 4 hr; format: functional, organism-based; set-up: dose 50 mg/kg; outline: as §1
# [19] = test system: Mus musculus; experiment: Peripheral plasma levels in mice after oral administration of 100 mg/kg dose for 4 hr; format: functional, organism-based; set-up: dose 100 mg/kg; outline: as §1
# [20] = test system: Mus musculus; experiment: Peripheral plasma levels in mice after oral administration of 50 mg/kg dose for 0.25 hr; format: functional, organism-based; set-up: dose 50 mg/kg; outline: as §1
# [21] = test system: Mus musculus; experiment: Peripheral plasma levels in mice after oral administration of 100 mg/kg dose for 0.25 hr; format: functional, organism-based; set-up: dose 100 mg/kg; outline: as §1
# [22] = test system: Mus musculus; experiment: Peripheral plasma levels in mice after oral administration of 100 mg/kg dose for 0.5 hr; format: functional, organism-based; set-up: dose 100 mg/kg; outline: as §1
# [23] = test system: Mus musculus; experiment: Peripheral plasma levels in mice after oral administration of 100 mg/kg dose for 1 hr; format: functional, organism-based; set-up: dose 100 mg/kg; outline: as §1
# [24] = test system: Mus musculus; experiment: Peripheral plasma levels in mice after oral administration of 100 mg/kg dose for 2 hr; format: functional, organism-based; set-up: dose 100 mg/kg; outline: as §1
# [25] = test system: Mus musculus; experiment: Peripheral plasma levels in mice after oral administration of 50 mg/kg dose for 1 hr; format: functional, organism-based; set-up: dose 50 mg/kg; outline: as §1
# [26] = In vitro antimicrobial activity against anaerobic bacteria peptostreptococcus intermedius 1264; format: functional
# [27] = test system: Peptoniphilus asaccharolyticus; experiment: In vitro antimicrobial activity against anaerobic bacteria peptococcus asaccharolyticus 1302; format: functional
# [28] = test system: Anaerococcus prevotii; experiment: In vitro antimicrobial activity against anaerobic bacteria peptococcus prevoti 1281; format: functional
# [29] = test system: Cutibacterium acnes; experiment: In vitro antimicrobial activity against anaerobic bacteria propionibacterium acnes 79; format: functional
# [30] = test system: Rattus norvegicus; experiment: Peripheral plasma levels in rats after oral administration of 100 mg/kg dose for 0.25 hr; format: functional, organism-based; set-up: dose 100 mg/kg
# Outline: (§2)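 Rats received 100 mg/kg orally and were sampled for peripheral plasma. Concentrations were measured by Micrococcus luteus agar-diffusion microbiological assay in Antibiotic Medium 1, with zone sizes converted using the standard curve for the appropriate compound. Each value is the average of three rats per time point.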
# [31] = test system: Rattus norvegicus; experiment: Peripheral plasma levels in rats after oral administration of 100 mg/kg dose for 0.5 hr; format: functional, organism-based; set-up: dose 100 mg/kg; outline: as §2
# [32] = test system: Rattus norvegicus; experiment: Peripheral plasma levels in rats after oral administration of 100 mg/kg dose for 1 hr; format: functional, organism-based; set-up: dose 100 mg/kg; outline: as §2
# [33] = test system: Rattus norvegicus; experiment: Peripheral plasma levels in rats after oral administration of 100 mg/kg dose for 2 hr; format: functional, organism-based; set-up: dose 100 mg/kg; outline: as §2
# [34] = test system: Rattus norvegicus; experiment: Peripheral plasma levels in rats after oral administration of 100 mg/kg dose for 4 hr; format: functional, organism-based; set-up: dose 100 mg/kg; outline: as §2
# [35] = test system: Staphylococcus aureus; experiment: In vivo activity against experimental infections in mice Staphylococcus aureus X1 when administered orally; format: functional; settings: po
# [36] = test system: Staphylococcus aureus; experiment: In vivo activity against experimental infections in mice Staphylococcus aureus X1 when administered sc; format: functional
# [37] = test system: Streptococcus; experiment: In vitro antimicrobial activity against aerobic bacteria Streptococcus B 14; format: functional
# [38] = test system: Streptococcus; experiment: In vitro antimicrobial activity against aerobic bacteria Streptococcus B 8; format: functional
# [39] = test system: Streptococcus; experiment: In vitro antimicrobial activity against aerobic bacteria Streptococcus C 24; format: functional
# [40] = test system: Streptococcus; experiment: In vitro antimicrobial activity against aerobic bacteria Streptococcus D 8043; format: functional
# [41] = test system: Streptococcus; experiment: In vitro antimicrobial activity against aerobic bacteria Streptococcus D 9960; format: functional
# [42] = test system: Streptococcus; experiment: In vitro antimicrobial activity against aerobic bacteria Streptococcus G Kruder; format: functional; settings: Streptococcus; read-out: MIC
# [43] = test system: Staphylococcus epidermidis; experiment: In vitro antimicrobial activity against aerobic bacteria Streptococcus epi 270; format: functional
# [44] = test system: Staphylococcus aureus; experiment: In vitro antimicrobial activity against Staphylococcus aureus X1; format: functional
# [45] = test system: Staphylococcus aureus; experiment: In vitro antimicrobial activity against aerobic bacteria Staphylococcus aureus 513E; format: functional
# [46] = test system: Staphylococcus aureus; experiment: In vitro antimicrobial activity against aerobic bacteria Staphylococcus aureus V140,; format: functional
# [47] = test system: Staphylococcus aureus; experiment: In vitro antimicrobial activity against aerobic bacteria Staphylococcus aureus V41; format: functional
# [48] = test system: Staphylococcus aureus; experiment: In vitro antimicrobial activity against aerobic bacteria Staphylococcus aureus X400; format: functional
# [49] = test system: Streptococcus pneumoniae; experiment: In vivo activity against experimental infections in mice Streptococcus pneumoniae park when administered orally; format: functional; settings: po
# [50] = test system: Streptococcus pneumoniae; experiment: In vivo activity against experimental infections in mice Streptococcus pneumoniae park when administered sc; format: functional
# [51] = test system: Streptococcus pneumoniae; experiment: In vitro antimicrobial activity against aerobic bacteria Streptococcus pneumoniae B1-438; format: functional, streptococcus pneum
# [52] = test system: Streptococcus pyogenes; experiment: In vivo effective dose against experimental infections in rodent caused by Streptococcus pyogenes C203 when administered sc; format: functional
# [53] = test system: Streptococcus sanguinis; experiment: In vitro antimicrobial activity against aerobic bacteria Streptococcus sanguis MX132; format: functional
# [54] = test system: Streptococcus pneumoniae; experiment: In vitro antimicrobial activity against Streptococcus pneumoniae; format: functional
# [55] = test system: Staphylococcus epidermidis; experiment: In vitro antimicrobial activity against Staphylococcus epidermidis EPI1; format: functional
# [56] = test system: Staphylococcus epidermidis; experiment: In vitro antimicrobial activity against aerobic bacteria Streptococcus epi 222; format: functional
# [57] = test system: Enterococcus faecium; experiment: In vitro antimicrobial activity against Streptococcus faecium X66; format: functional, streptococcus fae-cium
# [58] = test system: Streptococcus pyogenes; experiment: In vitro antimicrobial activity against Streptococcus pyogenes C203; format: functional
# [59] = test system: Streptococcus viridans; experiment: In vitro antimicrobial activity against aerobic bacteria Streptococcus viridans 9943; format: functional
# [60] = test system: Streptococcus; experiment: In vitro antimicrobial activity against aerobic bacteria Streptococcus B 5; format: functional
# [61] = test system: Staphylococcus aureus; experiment: In vitro antimicrobial activity against aerobic bacteria Staphylococcus aureus V135; format: functional
# [62] = test system: Haemophilus influenzae; experiment: In vitro antimicrobial activity against aerobic bacteria Haemophilus influenzae 465; format: functional
# [63] = test system: Prevotella melaninogenica; experiment: In vitro antimicrobial activity against anaerobic bacteria bacteroides melaninogenicus 2736; format: functional
# [64] = test system: Fusobacterium necrophorum; experiment: In vitro antimicrobial activity against anaerobic bacteria usobacterium necrophorum 6054A; format: functional
# [65] = test system: Mus musculus; experiment: Peripheral plasma levels in mice after oral administration of 50 mg/kg dose for 0.5 hr; format: functional, organism-based; set-up: dose 50 mg/kg; outline: as §1
# [66] = test system: Collinsella aerofaciens; experiment: In vitro antimicrobial activity against anaerobic bacteria eubacterium aerofaciens 1235; format: functional
# [67] = test system: Streptococcus; experiment: In vitro antimicrobial activity against aerobic bacteria Streptococcus D 2041; format: functional
# [68] = test system: Peptostreptococcus anaerobius; experiment: In vitro antimicrobial activity against anaerobic bacteria eubacterium peptostreptococcus anaerobius 1428,; format: functional
# [69] = test system: Streptococcus pyogenes; experiment: In vivo effective dose against experimental infections in rodent caused by Streptococcus pyogenes C203 when administered orally; format: functional; settings: po
compound,measurement,setting,value
CC[C@H]1OC(=O)C[C@@H](O)[C@H](C)[C@@H](O[C@@H]2O[C@H](C)[C@@H](O)[C@H](N(C)C)[C@H]2O)[C@@H](CCOc2ccccc2)C[C@@H](C)C(=O)/C=C/C(C)=C/[C@@H]1CO[C@@H]1O[C@H](C)[C@@H](O)[C@@H](OC)[C@H]1OC,MIC,[1],1 µg/mL
same,MIC,[2],1 µg/mL
same,MIC,[3],1 µg/mL
same,MIC,[4],1 µg/mL
same,MIC,[5],1 µg/mL
same,MIC,[6],1 µg/mL
same,MIC,[7],2 µg/mL
same,MIC,[8],< 0.5 µg/mL
same,MIC,[9],< 0.5 µg/mL
same,MIC,[10],< 0.5 µg/mL
same,MIC,[11],0.25 µg/mL
same,MIC,[12],1 µg/mL
same,MIC,[13],16 µg/mL
same,MIC,[14],16 µg/mL
same,MIC,[15],32 µg/mL
same,MIC,[16],32 µg/mL
same,Concentration,[17],1.2 µg/mL
same,Concentration,[18],0.2 µg/mL
same,Concentration,[19],1.2 µg/mL
same,Concentration,[20],3.2 µg/mL
same,Concentration,[21],8.9 µg/mL
same,Concentration,[22],11.5 µg/mL
same,Concentration,[23],13.1 µg/mL
same,Concentration,[24],6.5 µg/mL
same,Concentration,[25],2.4 µg/mL
same,MIC,[26],2 µg/mL
same,MIC,[27],1 µg/mL
same,MIC,[28],1 µg/mL
same,MIC,[29],8 µg/mL
same,Concentration,[30],2.6 µg/mL
same,Concentration,[31],3.9 µg/mL
same,Concentration,[32],3.4 µg/mL
same,Concentration,[33],4.8 µg/mL
same,Concentration,[34],5.6 µg/mL
same,ED50,[35],17 mg/kg
same,ED50,[36],4.2 mg/kg
same,MIC,[37],16 µg/mL
same,MIC,[38],8 µg/mL
same,MIC,[39],0.25 µg/mL
same,MIC,[40],2 µg/mL
same,MIC,[41],8 µg/mL
same,MIC,[42],32 µg/mL
same,MIC,[43],> 128 µg/mL
same,MIC,[44],0.25 µg/mL
same,MIC,[45],0.25 µg/mL
same,MIC,[46],0.25 µg/mL
same,MIC,[47],0.25 µg/mL
same,MIC,[48],0.25 µg/mL
same,ED50,[49],> 50 mg/kg
same,ED50,[50],> 20 mg/kg
same,MIC,[51],> 128 µg/mL
same,ED50,[52],5 mg/kg
same,MIC,[53],1 µg/mL
same,MIC,[54],1 µg/mL
same,MIC,[55],0.25 µg/mL
same,MIC,[56],0.12 µg/mL
same,MIC,[57],8 µg/mL
same,MIC,[58],0.12 µg/mL
same,MIC,[59],> 128 µg/mL
same,MIC,[60],4 µg/mL
same,MIC,[61],0.25 µg/mL
same,MIC,[62],16 µg/mL
same,MIC,[63],1 µg/mL
same,MIC,[64],8 µg/mL
same,Concentration,[65],2.7 µg/mL
same,MIC,[66],2 µg/mL
same,MIC,[67],8 µg/mL
same,MIC,[68],< 0.5 µg/mL
same,ED50,[69],9 mg/kg
